Test results: ChEMBL document CHEMBL4350973, “CF2H, a Functional Group-Dependent Hydrogen-Bond Donor: Is It a More or Less Lipophilic Bioisostere of OH, SH, and CH3?” (J Med Chem, 2019)

Legend:
[1] = Octanol/water partition co-efficient, log P of compound by UV-spectrophotometry-based shake-flask method; assay type: physicochemical
Summary of the method: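 Shake-flask partition between octanol and water, each pre-saturated with the other phase for at least 24 h. Compound dissolved at 10 mM in water-saturated octanol; water/octanol volume ratio set from preliminary runs according to polarity. Phases centrifuged 3000 rpm, 5 min. Diluted octanol phase read by UV absorbance at λmax, absorbance kept within 0.2-1. Water concentration obtained by difference; log P from the volume ratio. Triplicates.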

[2] = Lipophilicity, log P of the compound; assay type: physicochemical; details: octanol/water
Summary of the method: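 Shake-flask partition between mutually pre-saturated octanol and water (at least 24 h pre-saturation). Compound dissolved at 10 mM in water-saturated octanol; water/octanol volume ratio set by preliminary runs according to polarity. Phases centrifuged 3000 rpm, 5 min; diluted octanol aliquot read by UV absorbance at λmax (range 0.2-1). Water concentration obtained by difference; log P from volume ratio; triplicates.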

logP [1] | logP [2] | Compound
2 | – | Cc1ccc(C#N)cc1
2.67 | – | COc1ccc(C)cc1
1.33 | – | CN1C(=O)c2ccccc2C1=O
– | 3.7 | CCCc1ccccc1
2.78 | – | FC(F)c1ccc(Br)cc1
2.4 | – | FC(F)c1ccccc1
1.75 | – | N#Cc1ccc(C(F)F)cc1
2.12 | – | O=[N+]([O-])c1ccc(C(F)F)cc1
1.42 | – | [O-][S+](CCc1ccccc1)C(F)F (centres undefined)
2.94 | – | Cc1ccc(C(F)F)cc1
0.63 | – | C[S+]([O-])CCc1ccccc1 (centres undefined)
2.95 | – | CSCCc1ccccc1
1.87 | – | O=S(=O)(CCc1ccccc1)C(F)F
3.16 | – | FC(F)OCCc1ccccc1
1.7 | – | O=[N+]([O-])c1ccc(S(=O)(=O)C(F)F)cc1
3.02 | – | FC(F)CCc1ccccc1
1.37 | – | O=[N+]([O-])c1ccc([S+]([O-])C(F)F)cc1 (centres undefined)
2.23 | – | COCCc1ccccc1
0.82 | – | CS(=O)(=O)CCc1ccccc1
1.53 | – | O=C1c2ccccc2C(=O)N1C(F)F
3.16 | – | FC(F)SCCc1ccccc1
2.66 | – | O=C(OC(F)F)c1ccccc1
2.61 | – | COc1ccc(C(F)F)cc1
0.61 | – | CS(=O)(=O)c1ccc([N+](=O)[O-])cc1
2.27 | – | COC(=O)c1ccccc1 [METHYL BENZOATE]

Compound | logP [1] | logP [2]
Cc1ccc(Br)cc1 | 2.91 | –
C[S+]([O-])c1ccc([N+](=O)[O-])cc1 (centres undefined) | 0.49 | –
Cc1ccc([N+](=O)[O-])cc1 [4-NITROTOLUENE] | 2.35 | –
Cc1ccc(C)cc1 [P-XYLENE] | 3.08 | –
